Test results: ChEMBL document CHEMBL1142576, “New bioactive clerodane diterpenoids from the bark of Casearia grewiifolia” (J Nat Prod, 2005)
≈ marks a conversion by molar mass, not a printed value.

Columns and labels:
[1] = tested on: Mycobacterium tuberculosis; assay: Antimycobacterial activity against Mycobacterium tuberculosis H37Ra by Alamar blue assay; assay type: functional
In short: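 Microplate Alamar Blue Assay (MABA) against strain H37Ra, with isoniazid and kanamycin sulfate as positive-control drugs.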

[2] = tested on: Plasmodium falciparum; assay: Antimalarial activity against Plasmodium falciparum K1 by [3H]hypoxanthine uptake; assay type: functional, organism-based
In short: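 P. falciparum K1 (multidrug-resistant strain) kept in culture after Trager and Jensen; in vitro microculture radioisotope assay per Desjardins. Parasite growth read as [3H]-hypoxanthine uptake; IC50 = concentration giving 50% reduction in growth. Artemisinin as positive control.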

[3] = tested on: NCI-H187; assay: Cytotoxicity against human NCI-H187 cells; assay type: functional, cell-based
In short: (§1)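 Human cancer cell lines: epidermoid carcinoma KB, breast cancer BC1 and small cell lung cancer NCI-H187. Colorimetric cytotoxicity method of Skehan and co-workers, with ellipticine as reference.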

[4] = Cytotoxicity against human BC1 cells; assay type: functional, cell-based; in short: as §1
[5] = tested on: KB; assay: Cytotoxicity against human KB cells; assay type: functional, cell-based; in short: as §1

| Compound | MIC [1] [µg/mL] | IC50 [2] [µg/mL] | IC50 [3] [µg/mL] | IC50 [4] [µg/mL] | IC50 [5] [µg/mL] |
| --- | --- | --- | --- | --- | --- |
| NNC(=O)c1ccncc1 [ISONIAZID] | 0.05 (≈ 0.365 µM) | – | – | – | – |
| NC[C@H]1O[C@H](O[C@H]2[C@H](O)[C@@H](O[C@H]3O[C@H](CO)[C@@H](O)[C@H](N)[C@H]3O)[C@H](N)C[C@@H]2N)[C@H](O)[C@@H](O)[C@@H]1O.O=S(=O)(O)O [KANAMYCIN SULFATE] | 2.5 | – | – | – | – |
| C[C@@H]1CC[C@H]2[C@@H](C)C(=O)O[C@@H]3O[C@@]4(C)CC[C@@H]1[C@]32OO4 [ARTEMISININ] | – | 0.001 (≈ 0.00354 µM) | – | – | – |
| C=CC(=C)CC[C@]1(C)[C@H]2C[C@H](OC(=O)C(C)CC)C=C3[C@H](OC(C)=O)O[C@H](OC(C)=O)[C@@]32[C@H](O)C[C@@H]1C (relative stereo) | 12.5 (≈ 24.1 µM) | 3.1 (≈ 5.98 µM) | 5.3 (≈ 10.2 µM) | 2.5 (≈ 4.82 µM) | 2.8 (≈ 5.4 µM) |
| C=C/C(C)=C\C[C@]1(C)[C@H](C)CC[C@@]23C(=C[C@H](O)C[C@@H]12)[C@@H](OC(C)=O)O[C@H]3OC(C)=O [CASEARGREWIIN D] | 12.5 (≈ 29.9 µM) | 3.3 (≈ 7.88 µM) | 1.5 (≈ 3.58 µM) | 0.1 (≈ 0.239 µM) | 1.3 (≈ 3.11 µM) |
| C=C/C(C)=C\C[C@]1(C)[C@H](C)[C@@H](OC(=O)/C=C/c2ccc(O)cc2)[C@H](O)[C@@]23C(=C[C@H](OC(=O)CCC)C[C@@H]12)[C@@H](OC(C)=O)O[C@H]3OC(C)=O (relative stereo) [CASEARGREWIIN B] | 12.5 (≈ 18.7 µM) | 2.4 (≈ 3.6 µM) | 1.5 (≈ 2.25 µM) | 1.9 (≈ 2.85 µM) | 2.3 (≈ 3.45 µM) |
| C=CC(=C)CC[C@]1(C)[C@H]2C[C@H](OC(=O)C(C)CC)C=C3[C@H](OC(C)=O)O[C@H](OC(C)=O)[C@@]32[C@H](OC)C[C@@H]1C (relative stereo) | 12.5 (≈ 23.5 µM) | 3.2 (≈ 6.01 µM) | 0.8 (≈ 1.5 µM) | 4 (≈ 7.51 µM) | 7.6 (≈ 14.3 µM) |
| Cc1c2ccncc2c(C)c2c1[nH]c1ccccc12 [ELLIPTECINE] | – | – | – | 0.26 (≈ 1.06 µM) | – |
| C=CC(=C)CC[C@]1(C)[C@H]2C[C@H](OC(=O)CC(C)C)C=C3[C@H](OC(C)=O)O[C@H](OC(C)=O)[C@@]32[C@H](OC)C[C@@H]1C (relative stereo) [CASEARGREWIIN A] | 12.5 (≈ 23.5 µM) | 2.9 (≈ 5.44 µM) | 0.9 (≈ 1.69 µM) | 4.6 (≈ 8.64 µM) | 8.7 (≈ 16.3 µM) |
| C=C/C(C)=C\C[C@]1(C)[C@H](C)[C@@H](OC(C)=O)[C@H](O)[C@@]23C(=C[C@H](OC(=O)CC(C)C)C[C@@H]12)[C@@H](OC(C)=O)O[C@H]3OC(C)=O (relative stereo) [CASEARGREWIIN C] | 25 (≈ 43.4 µM) | 3 (≈ 5.2 µM) | 0.3 (≈ 0.52 µM) | 2 (≈ 3.47 µM) | 1.9 (≈ 3.29 µM) |
